Results reported in ChEMBL document CHEMBL1152325, “Antioxidant and anticholinesterase activity evaluation of ent-kaurane diterpenoids from Sideritis arguta” (J Nat Prod, 2009).

What was measured:
[1] = Antioxidant activity against beta-carotene and linoleic acid assessed as inhibition of bleaching of beta-carotene; assay type: functional
In short: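 β-Carotene–linoleic acid model system on extracts and isolated diterpenoids. Bleaching inhibition was measured at four concentrations in triplicate, reported as mean ± SD. IC50 in µg/mL.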

[2] = tested on: Radical scavenging activity; assay: Antioxidant activity assessed as DPPH radical scavenging activity; assay type: functional
In short: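 DPPH free-radical scavenging by the Blois method on extracts and diterpenoids. Tested at four concentrations in triplicate analyses, given as mean ± SD. Results expressed as IC50 (µg/mL).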

[3] = Antioxidant activity assessed as superoxide radical scavenging activity by phenazin methosulphate-NADH-NBT assay; assay type: functional
In short: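 Superoxide-anion scavenging by the NADH-PMS-NBT method after Liu et al. Extracts and diterpenoids were tested at four concentrations in triplicate, as mean ± SD. IC50 reported in µg/mL.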

Acetylcholinesterase = Acetylcholinesterase (Homo sapiens, UniProt P22303); assay: Inhibition of AChE by spectrophotometry
Cholinesterase = Cholinesterase (Homo sapiens, UniProt P06276); assay: Inhibition of BChE by spectrophotometry
Chain of Cholinesterase (P06276 whole entry): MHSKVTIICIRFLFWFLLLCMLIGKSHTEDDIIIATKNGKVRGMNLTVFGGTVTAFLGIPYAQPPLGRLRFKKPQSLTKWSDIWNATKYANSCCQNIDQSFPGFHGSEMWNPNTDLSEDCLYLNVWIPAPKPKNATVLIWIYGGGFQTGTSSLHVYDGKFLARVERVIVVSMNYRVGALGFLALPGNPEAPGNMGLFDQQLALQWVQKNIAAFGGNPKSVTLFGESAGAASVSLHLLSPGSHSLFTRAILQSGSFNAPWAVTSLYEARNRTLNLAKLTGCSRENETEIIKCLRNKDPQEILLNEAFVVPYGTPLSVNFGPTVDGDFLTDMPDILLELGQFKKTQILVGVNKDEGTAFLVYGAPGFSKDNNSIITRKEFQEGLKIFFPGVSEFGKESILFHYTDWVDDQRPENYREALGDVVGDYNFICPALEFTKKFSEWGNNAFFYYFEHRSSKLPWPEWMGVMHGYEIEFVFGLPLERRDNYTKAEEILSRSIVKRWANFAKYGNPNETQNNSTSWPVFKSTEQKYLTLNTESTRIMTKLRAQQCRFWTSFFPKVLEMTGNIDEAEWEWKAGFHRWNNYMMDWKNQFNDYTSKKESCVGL

Chain of Acetylcholinesterase (P22303 whole entry): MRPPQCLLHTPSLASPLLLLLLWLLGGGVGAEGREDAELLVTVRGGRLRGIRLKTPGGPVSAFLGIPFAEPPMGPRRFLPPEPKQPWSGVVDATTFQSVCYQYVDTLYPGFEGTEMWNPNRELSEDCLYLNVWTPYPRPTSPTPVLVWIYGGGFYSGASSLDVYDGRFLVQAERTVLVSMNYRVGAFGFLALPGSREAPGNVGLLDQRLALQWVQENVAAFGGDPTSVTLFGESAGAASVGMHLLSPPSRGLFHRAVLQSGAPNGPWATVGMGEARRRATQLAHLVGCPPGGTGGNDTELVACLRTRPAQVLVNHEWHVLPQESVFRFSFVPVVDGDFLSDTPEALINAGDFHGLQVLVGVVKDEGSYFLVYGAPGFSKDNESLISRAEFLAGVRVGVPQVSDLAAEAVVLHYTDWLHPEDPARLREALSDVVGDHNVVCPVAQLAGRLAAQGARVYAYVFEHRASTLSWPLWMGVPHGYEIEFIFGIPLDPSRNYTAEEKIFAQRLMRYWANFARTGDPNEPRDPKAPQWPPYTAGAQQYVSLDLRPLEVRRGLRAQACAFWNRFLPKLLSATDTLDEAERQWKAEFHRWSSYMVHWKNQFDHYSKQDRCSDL

| Compound | IC50 [1] [µg/mL] | IC50 [2] | IC50 [3] | IC50 (Acetylcholinesterase; read-out: IC50) [µM] | IC50 (Cholinesterase) [µM] | IC50 ([3]; read-out: IC50) [µM] | IC50 ([1]; read-out: IC50) [µM] | IC50 ([2]; read-out: IC50) [µM] | IC50 (Acetylcholinesterase) |
| --- | --- | --- | --- | --- | --- | --- | --- | --- | --- |
| C=C1C[C@]23C[C@H]1CC[C@H]2[C@]1(C)CCC[C@](C)(CO)[C@@H]1C[C@@H]3O | 43.1 | Not Active | Not Active | 22.8 | 21.1 | – | – | – | – |
| Cc1c(C)c2c(c(C)c1O)CC[C@@](C)(CCC[C@H](C)CCC[C@H](C)CCCC(C)C)O2 [ALPHA-TOCOPHEROL] | 2.1 | 12.26 µg/mL | – | – | – | – | – | – | – |
| COc1ccc(O)c(C(C)(C)C)c1.COc1ccc(O)cc1C(C)(C)C [BUTYLATED HYDROXYANISOLE] | 1.5 | 5.88 µg/mL | – | – | – | 27.1 | – | – | – |
| Cc1cc(C(C)(C)C)c(O)c(C(C)(C)C)c1 [BUTYLATED HYDROXYTOLUENE] | 1.3 | 66.73 µg/mL | – | – | – | – | – | – | – |
| CC(=O)OC[C@@]1(C)CCC[C@]2(C)[C@H]1C[C@H](OC(C)=O)[C@@]13C[C@@H](CC[C@@H]21)[C@](C)(O)C3 [DIACETYLDISTANOL] | – | – | – | – | 176 | > 200 | > 200 | > 200 | Not Active |
| C=C1[C@@H]2CC[C@H]3[C@]4(C)CCC[C@](C)(CO)[C@@H]4C[C@H](O)[C@]3(C2)[C@@H]1O [EUBOTRIOL] | – | – | – | – | 98.1 | > 200 | > 200 | > 200 | Not Active |
| C[C@]1(CO)CCC[C@]2(C)[C@H]1C[C@H](O)[C@@]13C[C@@H](CC[C@@H]21)[C@]1(C)O[C@@H]13 [SIDEROXOL] | – | – | – | 14.5 | 25 | > 200 | > 200 | > 200 | – |
| EUBOL | – | – | – | – | 23.2 | > 200 | > 200 | > 200 | Not Active |
| ent-7alpha-acetoxy-15alpha,18-dihydroxykaur-16-ene | – | – | – | > 200 | > 200 | > 200 | > 200 | > 200 | – |
